What was measured:
[1] = system: Akt; assay: Western blot analysis of cytosolic Hsp90-dependent client protein Akt; format: cell-based; conditions: geldanamycin 0.5 μM, 24 h; all cell lines
Procedure, shortened: (§1)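 MDA-MB-231 and PC3-MM2 (DMEM), SK-MEL-28 (EMEM) or A549 (F-12K) cells, each in medium with 10% FBS and penicillin/streptomycin, were seeded at 100,000 cells/mL and grown 24 h at 37°C, 5% CO2. Cells were then treated with test compound, geldanamycin (0.5 μM) or DMSO vehicle for 24 h. Cold-PBS harvest, lysis with protease inhibitors, BCA-equalised protein, reducing 10% gels, PVDF, HRP chemiluminescence; actin loading control.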

[2] = system: Hsp70; assay: Western blot analysis of Hsp70 induction; format: cell-based; conditions: geldanamycin 0.5 μM, 24 h; all cell lines
Procedure, shortened: as §1

COC1=C2C[C@@H](C)C[C@H](OC)[C@H](O)[C@@H](C)/C=C(\C)[C@H](OC(N)=O)[C@@H](OC)/C=C\C=C(/C)C(=O)NC(=CC1=O)C2=O [geldanamycin]
degradation of Akt [1]: induced the degradation of Akt
levels of Hsp70 [2]: increased the levels of Hsp70

— publication PMC5722212 (Chemistry (Weinheim an der Bergstrasse, Germany), 2017)
